Reference: ChEMBL document CHEMBL4052643, “Development of molecular tools based on the dopamine D3 receptor ligand FAUC 329 showing inhibiting effects on drug and food maintained behavior” (Bioorg Med Chem, 2017)
pKi: −log10 of the molar value. Calls of active or inactive are those of the source. The calls are words filed in the database; no cut-off is given here.

Tests used:
Brain = experiment: Drug uptake in rat brain at 10 to 15 MBq, iv after 40 mins by PET imaging method; format: ADME, organism-based; details: in vivo
[1] = Drug uptake in rat pituitary gland at 10 to 15 MBq, iv after 40 mins pretreated with D3 ligand BP897 by PET imaging method; format: ADME, organism-based; details: in vivo
Procedure, shortened: (§1)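 In vivo PET scan of rats given the [¹⁸F]-labelled radioligand. Whole pituitary gland uptake measured at 40 min p.i. as %ID/g, with or without BP897 pretreatment.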

[2] = Drug uptake in rat brain calleja islands at 10 to 15 MBq, iv after 60 mins by phosphorus imaging based autoradiography; format: ADME, organism-based, Calleja island; details: in vivo, 1 h
Procedure, shortened: (§2)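 Rats injected with the [¹⁸F]-labelled radioligand, alone or co-injected with BP897. Coronal brain sections taken at 60 min p.i. for ex-vivo autoradiography and overlaid with HE-stained sections. Uptake expressed as region of interest-to-background ratio, with control animals compared against BP897 co-injected animals.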

[3] = Drug uptake in rat brain striatum at 10 to 15 MBq, iv after 60 mins by phosphorus imaging based autoradiography; format: ADME, organism-based; details: in vivo, 1 h; procedure, shortened: as §2
[4] = Drug uptake in rat brain ventricles at 10 to 15 MBq, iv after 60 mins by phosphorus imaging based autoradiography; format: ADME, organism-based, Brain ventricle; details: in vivo, 1 h; procedure, shortened: as §2
[5] = Drug uptake in rat brain ependyma cell layer at 10 to 15 MBq, iv after 60 mins by phosphorus imaging based autoradiography; format: ADME, organism-based; details: in vivo, 1 h; procedure, shortened: as §2
[6] = Drug uptake in rat brain plexus tissue at 10 to 15 MBq, iv after 60 mins by phosphorus imaging based autoradiography; format: ADME, organism-based; details: in vivo, 1 h; procedure, shortened: as §2
[7] = Drug uptake in rat brain ventricles at 10 to 15 MBq, iv after 40 mins by PET imaging method; format: ADME, organism-based, Brain ventricle; details: in vivo
[8] = Drug uptake in rat pituitary gland at 10 to 15 MBq, iv after 40 mins by PET imaging method; format: ADME, organism-based; details: in vivo; procedure, shortened: as §1
D(3) dopamine receptor = D(3) dopamine receptor (Homo sapiens, UniProt P35462); experiment: Displacement of [3H]spiperone from human D3 receptor expressed in CHO cell membranes
Chain of D(3) dopamine receptor (P35462 whole entry): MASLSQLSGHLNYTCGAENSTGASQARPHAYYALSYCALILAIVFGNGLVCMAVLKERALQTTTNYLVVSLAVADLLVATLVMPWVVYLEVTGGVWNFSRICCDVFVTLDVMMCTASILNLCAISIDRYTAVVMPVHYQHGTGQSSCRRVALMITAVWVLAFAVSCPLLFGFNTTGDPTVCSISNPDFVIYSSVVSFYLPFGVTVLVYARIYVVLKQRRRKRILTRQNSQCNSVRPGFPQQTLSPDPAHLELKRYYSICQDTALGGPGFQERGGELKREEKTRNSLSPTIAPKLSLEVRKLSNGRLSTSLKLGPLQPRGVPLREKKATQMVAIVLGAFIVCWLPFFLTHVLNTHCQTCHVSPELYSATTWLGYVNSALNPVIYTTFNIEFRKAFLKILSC

Rhesus monkey [9] = experiment: Reduction in food reinforcement-maintained behavior in monkey at 0.18 to 0.32 mg/kg, im administered as single dose 15 mins prior to food reinforcement during first component of session relative to control; format: functional, Macaca mulatta; set-up: scale not given: the % may be the effect or the level left; details: in the assay text read “0.32 mg/kg” for “0.18 to 0.32 mg/kg”
Procedure, shortened: (§3)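 Male rhesus monkeys trained to respond for cocaine and food under daily 2 h FR30 sessions. Sessions ran in order: food 1, a 100-min i.v. cocaine (or saline) component, then food 2. Saline pretreatment served as baseline. Values are mean ± S.E.M. of four experiments, with significance by two-tailed t-test (p < 0.05).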

[10] = Displacement of […] from porcine cerebral cortex 5-HT1A receptor; set-up: species or system Sus scrofa
Rhesus monkey [11] = experiment: Reduction in cocaine-maintained responding in monkey at 0.18 to 0.32 mg/kg, im administered as single dose 15 mins prior to self administration of 0.003 mg/kg, iv per injection of cocaine for 100 mins relative to control; format: functional, Macaca mulatta; set-up: scale not given: the % may be the effect or the level left; procedure, shortened: as §3
Rhesus monkey [12] = experiment: Reduction in cocaine-maintained responding in monkey at 0.18 to 0.32 mg/kg, im administered as single dose 15 mins prior to self administration of 0.01 to 0.03 mg/kg, iv per injection of cocaine for 100 mins relative to control; format: functional, Macaca mulatta; set-up: scale not given: the % may be the effect or the level left; procedure, shortened: as §3
Rhesus monkey [13] = experiment: Reduction in cocaine-maintained responding in monkey at 0.18 to 0.32 mg/kg, im administered as single dose 15 mins prior to self administration of 0.1 mg/kg, iv per injection of cocaine for 100 mins relative to control; format: functional, Macaca mulatta; set-up: scale not given: the % may be the effect or the level left; procedure, shortened: as §3
Rhesus monkey [14] = experiment: Reduction in cocaine-maintained responding in monkey administered im 15 mins prior to self administration of 0.1 mg/kg, iv per injection of cocaine for 100 mins; format: functional, organism-based; details: Macaca mulatta; procedure, shortened: as §3
Rhesus monkey [15] = experiment: Reduction in food reinforcement-maintained behavior in monkey at 0.18 to 0.32 mg/kg, im administered as single dose 15 mins prior to food reinforcement during second component of session relative to control; format: functional, Macaca mulatta; set-up: scale not given: the % may be the effect or the level left; procedure, shortened: as §3
[16] = molecular target: D(3) dopamine receptor (Rattus norvegicus) (UniProt P19020); experiment: Displacement of BP897 from D3 receptor in rat brain islands of calleja at 5 MBq after 45 mins by phosphorus imaging based autoradiography; details: 5 M, tested as the 18F-labelled form
Chain of D(3) dopamine receptor (Rattus norvegicus) (P19020 whole entry): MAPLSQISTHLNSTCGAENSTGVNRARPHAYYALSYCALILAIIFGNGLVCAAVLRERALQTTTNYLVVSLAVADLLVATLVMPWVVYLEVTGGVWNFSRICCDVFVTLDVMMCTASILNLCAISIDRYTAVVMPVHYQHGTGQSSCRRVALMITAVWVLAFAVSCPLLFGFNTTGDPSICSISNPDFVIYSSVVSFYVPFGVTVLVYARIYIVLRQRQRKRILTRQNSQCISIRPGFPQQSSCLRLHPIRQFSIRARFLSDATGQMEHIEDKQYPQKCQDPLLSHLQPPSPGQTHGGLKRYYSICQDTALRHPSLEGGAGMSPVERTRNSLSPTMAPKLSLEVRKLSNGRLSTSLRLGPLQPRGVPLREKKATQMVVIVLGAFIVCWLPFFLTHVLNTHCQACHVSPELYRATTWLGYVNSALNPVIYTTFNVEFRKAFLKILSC

[17] = molecular target: D(3) dopamine receptor (Rattus norvegicus) (UniProt P19020); experiment: Displacement of BP897 from D3 receptor in rat brain lateral septum nuclei at 5 MBq after 45 mins by phosphorus imaging based autoradiography; details: 5 M, tested as the 18F-labelled form
[18] = molecular target: D(3) dopamine receptor (Rattus norvegicus) (UniProt P19020); experiment: Displacement of BP897 from D3 receptor in rat brain striatum at 5 MBq after 45 mins by phosphorus imaging based autoradiography; details: 5 M, tested as the 18F-labelled form
[19] = molecular target: D(3) dopamine receptor (Rattus norvegicus) (UniProt P19020); experiment: Displacement of BP897 from D3 receptor in rat brain cortex at 5 MBq after 45 mins by phosphorus imaging based autoradiography; details: 5 M, tested as the 18F-labelled form
D(1A) dopamine receptor = D(1A) dopamine receptor (Homo sapiens, UniProt P21728); experiment: Displacement of […] from human D1 receptor expressed in HEK293T cell membranes; set-up: species or system HEK-293T
Chain of D(1A) dopamine receptor (P21728 whole entry): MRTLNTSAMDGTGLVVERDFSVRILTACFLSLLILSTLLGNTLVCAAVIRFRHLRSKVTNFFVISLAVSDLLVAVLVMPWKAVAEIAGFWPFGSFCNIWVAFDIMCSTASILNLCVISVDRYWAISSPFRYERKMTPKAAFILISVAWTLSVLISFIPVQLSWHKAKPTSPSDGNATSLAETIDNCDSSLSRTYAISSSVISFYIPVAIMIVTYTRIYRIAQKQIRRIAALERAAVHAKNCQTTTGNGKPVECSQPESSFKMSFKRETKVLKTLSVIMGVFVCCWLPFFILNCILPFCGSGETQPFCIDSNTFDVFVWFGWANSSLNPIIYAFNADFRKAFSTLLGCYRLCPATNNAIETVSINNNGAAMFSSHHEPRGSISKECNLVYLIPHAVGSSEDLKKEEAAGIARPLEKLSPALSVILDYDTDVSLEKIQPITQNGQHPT

D(1B) dopamine receptor = D(1B) dopamine receptor (Homo sapiens, UniProt P21918); experiment: Displacement of […] from human D5 receptor expressed in HEK293T cell membranes; set-up: species or system HEK-293T
Chain of D(1B) dopamine receptor (P21918 whole entry): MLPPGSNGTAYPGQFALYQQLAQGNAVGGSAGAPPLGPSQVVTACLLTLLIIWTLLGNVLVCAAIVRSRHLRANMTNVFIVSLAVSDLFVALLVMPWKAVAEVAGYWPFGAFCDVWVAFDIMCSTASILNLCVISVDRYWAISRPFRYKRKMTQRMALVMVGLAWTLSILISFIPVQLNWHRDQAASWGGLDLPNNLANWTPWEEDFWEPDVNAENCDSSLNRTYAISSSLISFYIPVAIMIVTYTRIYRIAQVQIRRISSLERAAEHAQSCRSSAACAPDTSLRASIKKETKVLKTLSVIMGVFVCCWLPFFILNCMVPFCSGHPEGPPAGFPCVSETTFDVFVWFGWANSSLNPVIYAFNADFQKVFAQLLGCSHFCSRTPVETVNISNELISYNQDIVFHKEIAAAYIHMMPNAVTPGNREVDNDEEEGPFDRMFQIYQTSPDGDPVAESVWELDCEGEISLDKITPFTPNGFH

D(2) dopamine receptor [20] = molecular target: T1, D(2) dopamine receptor (Homo sapiens, UniProt P14416); experiment: Displacement of [3H]spiperone from human D2-long receptor expressed in CHO cell membranes
T1 sequence (P14416 whole entry): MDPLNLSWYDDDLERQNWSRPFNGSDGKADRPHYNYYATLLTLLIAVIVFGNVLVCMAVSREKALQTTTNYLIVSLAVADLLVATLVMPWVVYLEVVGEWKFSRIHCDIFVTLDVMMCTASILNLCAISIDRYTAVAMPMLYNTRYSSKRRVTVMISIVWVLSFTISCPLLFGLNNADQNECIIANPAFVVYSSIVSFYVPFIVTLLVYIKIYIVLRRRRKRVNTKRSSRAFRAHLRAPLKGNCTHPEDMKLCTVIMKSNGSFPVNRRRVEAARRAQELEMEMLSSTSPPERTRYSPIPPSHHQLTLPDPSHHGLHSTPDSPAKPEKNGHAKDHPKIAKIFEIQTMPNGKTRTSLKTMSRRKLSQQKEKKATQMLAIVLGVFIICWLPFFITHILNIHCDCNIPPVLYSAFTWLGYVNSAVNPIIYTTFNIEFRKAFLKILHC

D(2) dopamine receptor [21] = molecular target: T1, D(2) dopamine receptor; experiment: Displacement of [3H]spiperone from human D2-short receptor expressed in CHO cell membranes
D(4) dopamine receptor = molecular target: T2, D(4) dopamine receptor (Homo sapiens, UniProt P21917); experiment: Displacement of [3H]spiperone from human D4 receptor expressed in CHO cell membranes
T2 sequence (P21917 whole entry): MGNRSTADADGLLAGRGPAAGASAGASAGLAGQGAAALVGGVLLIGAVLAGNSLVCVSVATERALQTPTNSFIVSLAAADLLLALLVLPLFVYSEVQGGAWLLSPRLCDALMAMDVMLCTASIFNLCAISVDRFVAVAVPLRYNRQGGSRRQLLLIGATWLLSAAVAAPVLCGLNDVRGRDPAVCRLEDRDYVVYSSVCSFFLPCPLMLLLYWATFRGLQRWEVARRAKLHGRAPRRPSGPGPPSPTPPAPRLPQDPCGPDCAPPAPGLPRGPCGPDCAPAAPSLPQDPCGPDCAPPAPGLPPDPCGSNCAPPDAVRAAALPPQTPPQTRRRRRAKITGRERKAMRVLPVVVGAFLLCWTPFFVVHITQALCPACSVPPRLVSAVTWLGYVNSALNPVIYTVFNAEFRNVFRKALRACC

[22] = molecular target: 5-hydroxytryptamine receptor 2A (Homo sapiens, UniProt P28223); experiment: Displacement of [3H]ketanserin from human 5-HT2A receptor expressed in HEK293T cell membranes; set-up: species or system HEK-293T
Chain of 5-hydroxytryptamine receptor 2A (P28223 whole entry): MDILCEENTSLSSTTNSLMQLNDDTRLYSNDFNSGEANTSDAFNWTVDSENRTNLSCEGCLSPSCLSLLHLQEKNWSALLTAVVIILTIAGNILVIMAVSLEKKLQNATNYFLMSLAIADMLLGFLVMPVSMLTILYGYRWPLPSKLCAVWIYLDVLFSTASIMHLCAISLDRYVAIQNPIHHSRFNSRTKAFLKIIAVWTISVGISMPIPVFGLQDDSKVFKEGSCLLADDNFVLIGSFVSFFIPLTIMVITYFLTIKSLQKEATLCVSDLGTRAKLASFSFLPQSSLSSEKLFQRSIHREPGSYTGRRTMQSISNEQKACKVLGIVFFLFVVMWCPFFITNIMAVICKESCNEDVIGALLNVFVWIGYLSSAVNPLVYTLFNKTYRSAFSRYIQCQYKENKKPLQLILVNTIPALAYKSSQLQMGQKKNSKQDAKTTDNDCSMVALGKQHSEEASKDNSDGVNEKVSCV

Homo sapiens [23] = species on record: Homo sapiens; experiment: Selectivity ratio of Ki for human D2-long receptor expressed in CHO cell membranes to Ki for human D3 receptor expressed in CHO cell membranes; format: cell-based
Homo sapiens [24] = species on record: Homo sapiens; experiment: Selectivity ratio of Ki for human D2-short receptor expressed in CHO cell membranes to Ki for human D3 receptor expressed in CHO cell membranes; format: cell-based
[25] = Selectivity ratio of Ki for porcine cerebral cortex 5-HT1A receptor to Ki for human D3 receptor expressed in CHO cell membranes; format: cell-based
Homo sapiens [26] = species on record: Homo sapiens; experiment: Selectivity ratio of Ki for human D1 receptor expressed in HEK293T cell membranes to Ki for human D3 receptor expressed in CHO cell membranes; format: cell-based
Homo sapiens [27] = species on record: Homo sapiens; experiment: Selectivity ratio of Ki for human D5 receptor expressed in HEK293T cell membranes to Ki for human D3 receptor expressed in CHO cell membranes; format: cell-based
Homo sapiens [28] = species on record: Homo sapiens; experiment: Selectivity ratio of Ki for human D4 receptor expressed in CHO cell membranes to Ki for human D3 receptor expressed in CHO cell membranes; format: cell-based
Homo sapiens [29] = species on record: Homo sapiens; experiment: Selectivity ratio of Ki for human 5-HT2A receptor expressed in HEK293T cell membranes to Ki for human D3 receptor expressed in CHO cell membranes; format: cell-based
[30] = tested as the 18F-labelled form

SMILES	pKi (D(3) dopamine receptor)	pKi [10]	pKi (D(1A) dopamine receptor)	pKi (D(1B) dopamine receptor)	pKi (D(2) dopamine receptor [20])	pKi (D(2) dopamine receptor [21])	pKi (D(4) dopamine receptor)	pKi [22]	further results
O=C(NCCCCN1CCN(c2ccccc2OCC[18F])CC1)c1cc2ccccn2n1	9.51	–	–	–	–	–	–	–	Drug uptake (Brain): Active; Drug uptake [1]: Not Active; Drug uptake [2]: Not Active; Drug uptake [3]: Not Active; Drug uptake [4]: Active; Drug uptake [5]: Active; Drug uptake [6]: Active; Drug uptake [7]: Active; Drug uptake [8]: 0.394 % ID/g
COc1ccccc1N1CCN(CCCCNC(=O)c2cc3ccccn3n2)CC1	–	8.00	–	–	–	–	–	–	Activity (Rhesus monkey [9]): 30%; Activity (Rhesus monkey [11]): <25%; Activity (Rhesus monkey [12]): 70 - 75%; Activity (Rhesus monkey [13]): 45%; Activity (Rhesus monkey [14]): Dose-dependent effect; Activity (Rhesus monkey [15]): 80%
O=C(NCCCCN1CCN(c2ccccc2OCCF)CC1)c1cc2ccccn2n1	9.51	8.19	6.07	5.42	7.41	7.68	6.80	6.28	inhibition [16]: Active; inhibition [17]: Active; inhibition [18]: Active; inhibition [19]: Active; Ratio Ki (Homo sapiens [23]; [30]): 130; Ratio Ki (Homo sapiens [24]; [30]): 68
O=C(NCCCCN1CC[N+]2(CCOc3ccccc32)CC1)c1cc2ccccn2n1	6.70	6.05	5.24	< 4.30	5.20	5.35	< 5.00	< 5.00	–
CC(C)(C)c1nc(N2CCN(CCCCNC(=O)c3cc4ccccn4n3)CC2)cc(C(F)(F)F)n1	8.92	5.01	5.12	5.24	6.37	6.70	5.33	5.57	Ratio Ki [25]: 8000
CC(C)(C)c1nc(N2CCN(CCCCNC(=O)c3cc4ccccc4s3)CC2)cc(C(F)(F)F)n1	8.62	< 4.30	< 5.00	< 5.00	5.40	5.57	< 5.00	5.15	Ratio Ki [25]: 1000 to 20000; Ratio Ki (Homo sapiens [26]): 1000 to 20000; Ratio Ki (Homo sapiens [27]): 1000 to 20000; Ratio Ki (Homo sapiens [23]): 1000 to 20000; Ratio Ki (Homo sapiens [24]): 1000 to 20000; Ratio Ki (Homo sapiens [28]): 1000 to 20000; Ratio Ki (Homo sapiens [29]): 1000 to 20000
CN(C)C(=O)N[C@H]1CC[C@H](CCN2CCN(c3cccc(Cl)c3Cl)CC2)CC1 [CARIPRAZINE]	–	–	–	5.10	–	–	–	–	–
